Here are results for 7 molecules from ChEMBL document CHEMBL1141617, “Synthesis and evaluation of antitumoral activity of ester and amide derivatives of 2-arylamino-6-trifluoromethyl-3-pyridinecarboxylic acids” (2008).

Common to all, as to assay type: functional
In one experiment the test system is HOP-92. The experiment can be described thus: Growth inhibition of human HOP92 cells. The note with it: for TGI: read-out: Log TGI (converted). An outline of the steps: (§1)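 NCI 60 human tumour cell line panel grown in RPMI1640 with 5% fetal calf serum and 2 mM L-glutamine. Cells seeded at a density set by each line's growth characteristics and preincubated 24 h. Compounds added in DMSO at 10^-4 to 10^-8 M (five 10-fold dilutions) and left 48 h continuously. Growth read by sulforhodamine B protein stain. GI50 is the molar concentration giving 50% net growth inhibition.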

For the next experiment, the system named is OVCAR-3. In words: Growth inhibition of human OVCAR-3 cells. The essentials: as §1
The subject of the next experiment is Hs-578T. The experiment can be described thus: Growth inhibition of human HS578T cells. As to conditions: for TGI: read-out: Log TGI (converted). The essentials: as §1
In another experiment the test system is CCRF-CEM. The experiment can be described thus: Growth inhibition of human CCRF-CEM cells. An outline of the steps: as §1
A further experiment relates to K562. In words: Growth inhibition of human K562 cells. The essentials: as §1
A further experiment relates to MOLT-4. The experiment can be described thus: Growth inhibition of human MOLT4 cells. As to conditions: for TGI: read-out: Log TGI (converted). An outline of the steps:
as §1

Another experiment relates to RXF 393. The experiment can be described thus: Growth inhibition of human RXF393 cells. As to conditions: for TGI: read-out: Log TGI (converted). An outline of the steps:
as §1

Another experiment has as its system SR. The experiment can be described thus: Growth inhibition of human SR cells. The essentials:
as §1

A further experiment relates to NCI-H226. In words: Growth inhibition of human NCI-H226 cells. An outline of the steps:
as §1

The nature of experiment [1]: Growth inhibition of human NCI-322M cells. An outline of the steps: as §1
For a further experiment, the system named is LOX IMVI. In words: Growth inhibition of human LOXIMVI cells. The essentials:
as §1

The test system of the next experiment is SK-MEL-5. The experiment can be described thus: Growth inhibition of human SK-MEL5 cells. As to conditions: for TGI: read-out: Log TGI (converted). The essentials: as §1
The subject of the next experiment is COLO 205. The experiment can be described thus: Growth inhibition of human COLO205 cells. The essentials:
as §1

In the next experiment the test system is SK-OV-3. The experiment can be described thus: Growth inhibition of human SKOV3 cells. An outline of the steps:
as §1

The test system of the next experiment is A498. The experiment can be described thus: Growth inhibition of human A498 cells. The essentials: as §1
For a further experiment, the system named is MDA-MB-231. In words: Growth inhibition of human MDA-MB-231 cells. The essentials:
as §1

In the next experiment the test system is RPMI-8226. In words: Growth inhibition of human RPMI8226 cells. An outline of the steps: as §1
Another experiment deals with NCI-H460. In words: Growth inhibition of human NCI-H460 cells. The essentials:
as §1

A further experiment deals with NCI-H522. In words: Growth inhibition of human NCI-H522 cells. As to conditions: for TGI: read-out: Log TGI (converted). The essentials:
as §1

Another experiment deals with HCC 2998. In words: Growth inhibition of human HCC2998 cells. An outline of the steps:
as §1

The next experiment deals with HCT-116. The experiment can be described thus: Growth inhibition of human HCT116 cells. An outline of the steps:
as §1

A further experiment relates to SK-MEL-2. The experiment can be described thus: Growth inhibition of human SKMEL2 cells. An outline of the steps: as §1
The test system of a further experiment is UACC-257. In words: Growth inhibition of human UACC257 cells. An outline of the steps:
as §1

In another experiment the test system is IGROV-1. In words: Growth inhibition of human IGROV1 cells. An outline of the steps: as §1
A further experiment has as its system PC-3. In words: Growth inhibition of human PC3 cells. An outline of the steps:
as §1

The next experiment deals with MCF7. The experiment can be described thus: Growth inhibition of human MCF7 cells. An outline of the steps: as §1
Experiment [2] can be described thus: Growth inhibition of human ADR-RES cells. The essentials:
as §1

A further experiment concerns T47D. The experiment can be described thus: Growth inhibition of human T47D cells. The essentials:
as §1

The next experiment relates to OVCAR-5. The experiment can be described thus: Growth inhibition of human OVCAR5 cells. An outline of the steps: as §1
The subject of a further experiment is CAKI-1. The experiment can be described thus: Growth inhibition of human CAKI1 cells. An outline of the steps:
as §1

The subject of a further experiment is UO-31. In words: Growth inhibition of human UO31 cells. An outline of the steps:
as §1

For the next experiment, the system named is SNB-75. The experiment can be described thus: Growth inhibition of human SNB75 cells. The essentials: as §1

A word on the GI50: it is the concentration at which growth is held to half of that of the control. Low readings indicate more potent growth inhibition, high ones less potent growth inhibition. Usually TGI stands for the concentration giving total growth inhibition.

On to `Cc1ccc(Cl)cc1Nc1nc(C(F)(F)F)ccc1C(=O)Oc1ccc(Cl)cc1`, for which the 50% growth inhibitory concentration (GI50) in the experiment on HOP-92 was 1.91 µM; in the experiment with OVCAR-3, 2.57 µM. In the experiment with OVCAR-3 (read-out: Log TGI (converted)), the TGI was 8.91 µM.

For `COc1cccc(OC(=O)c2ccc(C(F)(F)F)nc2Nc2cc(Cl)ccc2C)c1`, the GI50 with Hs-578T is 1.23 µM; with HOP-92 it was 1.62 µM; with CCRF-CEM, 2.14 µM; in the experiment with K562, 3.09 µM; in the experiment on MOLT-4, 3.09 µM; in the experiment on RXF 393, 0.245 µM. Besides, the TGI in the experiment on Hs-578T is 4.79 µM; in the experiment on HOP-92 it was 6.92 µM; in the experiment with CCRF-CEM (read-out: Log TGI (converted)), 5.13 µM; with K562 (read-out: Log TGI (converted)), 9.33 µM; in the experiment on MOLT-4, 7.94 µM; with RXF 393, 0.977 µM.

In the case of `Cc1ccc(Cl)cc1Nc1nc(C(F)(F)F)ccc1C(=O)N1CCN(c2cccc(Cl)c2)CC1`, in the experiment with SR, the GI50 is 2.75 µM.

Consider `Cc1ccc(Cl)cc1Nc1nc(C(F)(F)F)ccc1C(N)=O`, for which the concentration for 50% growth inhibition (GI50) in the experiment with NCI-H226 is 1.45 µM; in [1], 2.04 µM; with LOX IMVI, 2.24 µM; with SK-MEL-5, 1.91 µM; in the experiment on Hs-578T, 0.813 µM. Besides, the TGI is 9.77 µM in the experiment with NCI-H226 (read-out: Log TGI (converted)), 6.61 µM in the experiment on SK-MEL-5 and 3.98 µM in the experiment on Hs-578T.

Take `Cc1ccc(Cl)cc1Nc1nc(C(F)(F)F)ccc1C(=O)Nc1cccc(C(F)(F)F)c1`: the GI50 in the experiment with SK-MEL-5 is 2.19 µM; in the experiment with HOP-92 it was 2.19 µM; with CCRF-CEM, 2.82 µM; with MOLT-4, 2.75 µM; with RXF 393, 2.69 µM; with COLO 205, 1.74 µM. Also, the 50% growth inhibitory concentration (GI50) with SK-OV-3 is 1.74 µM; in the experiment on A498 it was 2.95 µM; in the experiment with MDA-MB-231, 2.29 µM; in the experiment with RPMI-8226 it was 2.34 µM; in the experiment with NCI-H460, 2.82 µM; with NCI-H522, 1.78 µM. Moreover, the GI50 is 1.78 µM with HCC 2998; 2.4 µM in the experiment on HCT-116; 2.45 µM in the experiment on SK-MEL-2; 2.95 µM in the experiment on UACC-257; 1.7 µM in the experiment with IGROV-1; 2.09 µM with PC-3. Also, the GI50 in the experiment on MCF7 was 2.51 µM; in [2], 2.14 µM; in the experiment on T47D it was 2.24 µM. For the same molecule, the total growth inhibition concentration (TGI) was 4.47 µM in the experiment with SK-MEL-5; 8.71 µM in the experiment on HOP-92; 10 µM with MOLT-4; 7.94 µM in the experiment with RXF 393; 3.39 µM in the experiment with COLO 205 (read-out: Log TGI (converted)); 5.5 µM in the experiment on SK-OV-3 (read-out: Log TGI (converted)). Further, the concentration for total growth inhibition (TGI) was 8.51 µM in the experiment on A498 (read-out: Log TGI (converted)); 9.55 µM in the experiment on MDA-MB-231 (read-out: Log TGI (converted)); 10 µM in the experiment on NCI-H460 (read-out: Log TGI (converted)); 6.31 µM in the experiment on NCI-H522; 4.47 µM with HCC 2998 (read-out: Log TGI (converted)); 6.61 µM in the experiment on SK-MEL-2 (read-out: Log TGI (converted)). The concentration for total growth inhibition (TGI) is 8.32 µM in the experiment with UACC-257 (read-out: Log TGI (converted)), 9.55 µM in the experiment with MCF7 (read-out: Log TGI (converted)), 7.59 µM in experiment [2] (read-out: Log TGI (converted)) and 8.91 µM with T47D (read-out: Log TGI (converted)).

Regarding `COc1cccc(NC(=O)c2ccc(C(F)(F)F)nc2Nc2ccc(Cl)cc2C)c1`, the GI50 is 1.17 µM with RXF 393; 1.66 µM in the experiment on A498; 1.29 µM in the experiment with NCI-H522; 2.51 µM with OVCAR-5; 2.75 µM with CAKI-1; 1.45 µM in the experiment on UO-31. Moreover, the TGI with NCI-H522 was 7.24 µM; in the experiment with UO-31 (read-out: Log TGI (converted)), 8.32 µM.

In the case of `Cc1ccc(Cl)cc1Nc1nc(C(F)(F)F)ccc1C(=O)N1CCN(c2ccc(F)cc2)CC1`, the GI50 in the experiment with IGROV-1 was 0.132 µM; with CAKI-1, 1.51 µM; in the experiment with SNB-75 it was < 0.01 µM.
